32 compounds from ChEMBL document CHEMBL2163208, “Diphenylpyridylethanamine (DPPE) derivatives as cholesteryl ester transfer protein (CETP) inhibitors” (J Med Chem, 2012) can be followed below.

The species entered for data set [1] is Mus musculus. Briefly: Inhibition of [3H]cholesteryl ester transfer from HDL to LDL in human CETP expressed transgenic mouse plasma coexpressing apoB-100.
Data set [2] concerns Mus musculus. Briefly: [3H]cholesteryl ester transfer activity from HDL to LDL in human CETP expressed transgenic mouse plasma coexpressing apoB-100 at 30 mg/kg, po measured at 2 hrs relative to predose condition.
The nature of data set [3]: Metabolic stability in mouse liver microsomes assessed as compound remaining at 3 uM after 10 mins. The note with it: read-out: Stability. It counts as ADME, Microsome. In outline:
(§1)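 Mouse liver microsomes (1 mg/mL protein) incubated with compound at 3 μM for 10 min; remaining compound quantified by UV absorbance, expressed as % remaining or rate per mg protein.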
On the technique in general: Liver microsomes are vesicles of endoplasmic reticulum, rich in cytochrome P450 enzymes.

The nature of data set [4]: Drug metabolism in mouse liver microsomes assessed as per mg of protein at 3 uM after 10 mins. The class given is ADME, Microsome. The gist of the method: as §1
For data set [5], the system named is Mus musculus. Briefly: Residual CETP-mediated [3H]cholesteryl ester transfer from HDL to LDL in human CETP expressed transgenic mouse coexpressing apoB-100 at 30 mg/kg, po measured at 4 hrs relative to predose condition.
The nature of data set [6]: AUC (0 to 8 hrs) in transgenic mouse expressing human CETP and apoB-100 at 30 mg/kg, po. As to conditions: plasma. Also on record: time < 8 hr, dose 30 mg/kg, route oral. It counts as ADME, organism-based.
The test system of data set [7] is Mus musculus. The data set is described as follows: Residual CETP-mediated [3H]cholesteryl ester transfer from HDL to LDL in human CETP expressed transgenic mouse coexpressing apoB-100 at 30 mg/kg, po measured at 8 hrs relative to predose condition.
Data set [8] has as its target T1, Cholesteryl ester transfer protein (Homo sapiens, UniProt P11597).
T1 sequence (P11597 whole entry): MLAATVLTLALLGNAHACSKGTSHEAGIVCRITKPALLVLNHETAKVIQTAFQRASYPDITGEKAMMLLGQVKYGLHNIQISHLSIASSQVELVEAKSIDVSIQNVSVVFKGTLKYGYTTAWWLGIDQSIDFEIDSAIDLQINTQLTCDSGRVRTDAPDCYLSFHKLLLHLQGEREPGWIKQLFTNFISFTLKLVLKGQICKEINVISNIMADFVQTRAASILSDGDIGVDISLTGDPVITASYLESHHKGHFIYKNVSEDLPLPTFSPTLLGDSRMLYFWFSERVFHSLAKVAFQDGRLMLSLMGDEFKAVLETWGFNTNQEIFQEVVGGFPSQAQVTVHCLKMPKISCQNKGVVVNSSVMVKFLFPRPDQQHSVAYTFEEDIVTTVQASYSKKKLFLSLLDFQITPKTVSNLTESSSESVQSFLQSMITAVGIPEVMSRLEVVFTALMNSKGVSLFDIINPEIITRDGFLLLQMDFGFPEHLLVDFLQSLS
Briefly: Inhibition of human recombinant CETP-mediated [3H]cholesteryl ester transfer from HDL to biotinylated LDL by scintillation proximity assay. For orientation: Scintillation proximity formats need no separation of bound from free tracer.

The target of data set [9] is T1, Cholesteryl ester transfer protein. Briefly: Inhibition of CETP-mediated [3H]cholesteryl ester transfer activity in human plasma after 2.5 hrs by scintillation counter.
A short description of data set [10]: Cmax in telemeterized rat up to 60 mg/kg, po. More on the design: dose 60 mg/kg, route oral. It counts as ADME, organism-based. The note with it: in vivo.
The test system of data set [11] is Rattus norvegicus. Briefly: Toxicity in telemeterized rat assessed as change in mean arterial blood pressure up to 60 mg/kg, po. It counts as organism-based. Also on record: dose 60 mg/kg, route oral. The note with it: in vivo.
Data set [12] concerns Syrian golden hamster. The data set is described as follows: Inhibition of CETP in moderately fat-fed golden Syrian hamster assessed as increase in HDL-cholesterol level at 30 mg/kg, po qd administered for 3 days measured at 2 hrs post last dose relative to predose condition. It counts as functional, Mesocricetus auratus. Also on record: scale not given: the % may be the effect or the level left. In outline: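 Male Golden Syrian hamsters, 12 weeks old, fed moderate-fat diet (2.5% coconut oil, 0.25% cholesterol) for 2 weeks. Predose retro-orbital bleed; 30 mg/kg po q.d. for 3 days in ethanol/Cremophor/water 1:1:8. Blood 2 h postdose on day 3; HDL-C measured by automated lipid analyzer versus predose; percent increase as mean ± SEM, N = 6.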

Data set [13] can be described thus: Plasma concentration in moderately fat-fed golden Syrian hamster at 30 mg/kg, po qd administered for 3 days measured at 2 hrs post last dose. It counts as ADME, organism-based, Mesocricetus auratus. Also on record: dose 30 mg/kg, route oral. The gist of the method:
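Moderately fat-fed male Golden Syrian hamsters dosed 30 mg/kg po once daily; plasma exposure sampled 2 h after dosing on day 3.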

Data set [14] in a line: Half life in telemeterized rat up to 60 mg/kg, po. The class given is ADME, organism-based. Also on record: dose 60 mg/kg, route oral. As to conditions: in vivo.
The subject of data set [15] is Rattus norvegicus. Briefly: Toxicity in telemeterized rat assessed as change in heart rate up to 60 mg/kg, po. The class given is organism-based. Also on record: dose 60 mg/kg, route oral. The note with it: in vivo.

Consider `O=C(NC1CCCC1)N[C@@](Cc1ccccc1)(c1cc(F)cc(OC(F)(F)C(F)F)c1)c1ccc(Cl)cn1`, for which, in data set [1], the IC50 was found to be 0.94 µM. The compound further displayed an activity in vivo at 30 mg/kg in data set [2] of 48%. In data set [3], the remaining at 10 min, 3 µM is 10%. The Drug metabolism in data set [4] turned out to be 0.27 nmol/min/mg. Moreover, the CETP activity in vivo at 30 mg/kg worked out at 58% in [5] and 65% in data set [7]. The area under the curve AUC(0-t) at 8 h in data set [6] stood at 9.7 µM·h.
Consider `O=C(NC1CCCC1)N[C@@](Cc1ncn[nH]1)(c1cc(F)cc(C(F)(F)F)c1)c1ccc(Cl)cn1`, for which, in data set [8], the IC50 is more than 96 µM.
Still for that read-out and setting: for `O=C(NC1CCCC1)N[C@@](Cc1ccccn1)(c1cc(F)cc(C(F)(F)F)c1)c1ccc(Cl)cn1` the value was 27 µM; for `COC(=O)C[C@](NC(=O)NC1CCCC1)(c1cc(F)cc(C(F)(F)F)c1)c1ccc(Cl)cn1`, 2.4 µM.
Turning to `Cc1csc(C[C@](NC(=O)NC2CCCC2)(c2cc(F)cc(C(F)(F)F)c2)c2ccc(Cl)cn2)n1`, the IC50 in data set [8] is 1.1 µM; in [9], 24 µM.
The matching figures for `Cc1nc(C[C@](NC(=O)NC2CCCC2)(c2cc(F)cc(C(F)(F)F)c2)c2ccc(Cl)cn2)no1`: 1.07 µM and 34 µM.
The matching figures for `O=C(NC1CCCC1)N[C@@](Cc1ccc(F)cc1)(c1cc(F)cc(C(F)(F)F)c1)c1ccc(Cl)cn1`: 0.087 µM and 10 µM.
`C=CC[C@](NC(=O)NC1CCCC1)(c1cc(F)cc(C(F)(F)F)c1)c1ccc(Cl)cn1`: the figures for the IC50 in [8] and in [9] were 0.085 µM and 7.1 µM, respectively.
For `Cc1ccc(C[C@](NC(=O)NC2CCCC2)(c2cc(F)cc(C(F)(F)F)c2)c2ccc(Cl)cn2)cc1`, in that order: 0.023 µM and 3.4 µM.
`O=C(NC1CCCC1)N[C@@](Cc1ccccc1F)(c1cc(F)cc(C(F)(F)F)c1)c1ccc(Cl)cn1`: the IC50 in [8] turned out to be 0.016 µM; in [9], 6.4 µM.
For `CC(C)(C)CC(=O)O[C@@](Cc1ccccc1)(c1cccc(C(F)(F)F)c1)c1ccccn1`, in that order: 6.7 µM and 26 µM.
For `CC(C)(C)CC(=O)O[C@](Cc1ccccc1)(c1cccc(C(F)(F)F)c1)c1ccccn1`, in that order: 44 µM and more than 97 µM.
Consider `O=C(NC(Cc1ccccc1)(c1cccc(C(F)(F)F)c1)c1ccccn1)c1ccccc1` (stereo not given), for which the IC50 in data set [8] was more than 96 µM.
The same measure, in the same setting: for `CC(C)(C)CC(=O)NC(Cc1ccccc1)(c1cccc(C(F)(F)F)c1)c1ccccn1` (stereo not given) the value was 27 µM; for `O=C(NC(Cc1ccccc1)(c1cccc(C(F)(F)F)c1)c1ccccn1)c1cccc(C(F)(F)F)c1` (stereo not given), 12 µM.
The same measure, in the same setting: for `O=C(NC(Cc1ccccc1)(c1cccc(C(F)(F)F)c1)c1ccccn1)c1ccc(F)cc1` (stereo not given) the value was 8.9 µM.
On to `CC(C)(C)NC(=O)NC(Cc1ccccc1)(c1cccc(C(F)(F)F)c1)c1ccccn1` (stereo not given), for which the figures for the IC50 in data set [8] and in [9] were 3.8 µM and 83 µM, respectively.
Regarding `O=C(NC(Cc1ccccc1)(c1cccc(C(F)(F)F)c1)c1ccccn1)c1ccc(F)c(C(F)(F)F)c1` (stereo not given), the IC50 in data set [8] was 2.9 µM; in data set [9], 15 µM. Moreover, the remaining at 10 min, 3 µM in data set [3] was 68%.
The matching figures for `O=C(NC1CCCC1)NC(Cc1ccccc1)(c1cccc(C(F)(F)F)c1)c1ccccn1` (stereo not given): 0.7 µM, 25 µM and 2%.
`N#Cc1ccc([C@@](Cc2ccccc2)(NC(=O)NC2CCCC2)c2cc(F)cc(C(F)(F)F)c2)nc1`: the IC50 stood at 0.036 µM in [8] and 12 µM in data set [9].
For `O=C(NC1CCCC1)N[C@@](Cc1ccccc1)(c1cc(F)cc(C(F)(F)F)c1)c1ccc(F)cn1`, in that order: 0.026 µM and 7.6 µM.
The matching figures for `COc1ccc([C@@](Cc2ccccc2)(NC(=O)NC2CCCC2)c2cc(F)cc(C(F)(F)F)c2)cn1`: 0.015 µM and 3.4 µM.
As to `O=C(N[C@@](Cc1ccccc1)(c1cc(F)cc(OC(F)(F)C(F)F)c1)c1ccc(Cl)cn1)c1ccc(F)c(C(F)(F)F)c1`, the values for the IC50 in [1], in [8] and in data set [9] were 9 µM, 0.036 µM and 3.6 µM, respectively. The Cmax in data set [10] turned out to be 25 µM. The activity in vivo at 30 mg/kg in data set [2] was found to be 55%. The Activity result in [11] is “Non-toxic”; in [12] it was 40%; in data set [15], “Non-toxic”. The remaining at 10 min, 3 µM in [3] amounted to 100%. Further, the Drug metabolism in [4] was 0.0025 nmol/min/mg. In addition, the figures for the CETP activity in vivo at 30 mg/kg in data set [5] and in [7] were 48% and 40%, respectively. Moreover, the concentration at 2 h in [13] is 21 µM. This compound showed an AUC(0-t) at 8 h in [6] of 93 µM·h. The half-life in [14] is 14 h.
With `O=C(NC1CCCC1)NC(Cc1ccccc1)(c1cccc(OC(F)(F)F)c1)c1ccc(Cl)cn1` (racemic), the 50% inhibitory concentration (IC50) amounted to 0.031 µM in data set [8] and 2.7 µM in data set [9].
The matching figures for `O=C(NC1CCCC1)NC(Cc1ccccc1)(c1cccc(OC(F)(F)C(F)F)c1)c1ccc(Cl)cn1` (racemic): 0.025 µM and 0.84 µM.
The matching figures for `CC(C)(C)CC(=O)OC(Cc1ccccc1)(c1cccc(C(F)(F)F)c1)c1ccccn1` (racemic): 6.9 µM and 56 µM.
For `CC(C)(C)CC(=O)OC(Cc1ccccc1)(c1cccc(C(F)(F)F)c1)c1ccc(Cl)cn1` (racemic), the IC50 in data set [8] amounted to 1.3 µM; in [9] it was 9.4 µM.
The matching figures for `CC(C)(C)CC(=O)OC(Cc1ccccc1)(c1cccc(OC(F)(F)C(F)F)c1)c1ccccn1` (racemic): 1.1 µM and 28 µM.
With `O=C(NC1CCCC1)NC(Cc1ccccc1)(c1cccc(C(F)(F)F)c1)c1ccc(F)cn1` (racemic), the half-maximal inhibitory concentration (IC50) in data set [8] worked out at 0.24 µM; in data set [9], 6.9 µM.
For `O=C(NC1CCCC1)NC(Cc1ccccc1)(c1cccc(C(F)(F)F)c1)c1ccc(Cl)cn1` (racemic), in that order: 0.31 µM and 16 µM.
For `O=C(NC1CCCC1)NC(Cc1ccccc1)(c1ccc(Cl)nc1)c1cc(F)cc(C(F)(F)F)c1` (racemic), in that order: 0.031 µM and 12 µM.
Take `CCOC(=O)N1c2ccc(C(F)(F)F)cc2[C@@H](N(Cc2cc(C(F)(F)F)cc(C(F)(F)F)c2)C(=O)OC)C[C@H]1CC` [TORCETRAPIB]: in [1], half-maximal inhibition (IC50) was put at 0.16 µM. Further, in [2], the activity in vivo at 30 mg/kg turned out to be 31%. Further, the CETP activity in vivo at 30 mg/kg in [5] turned out to be 31%; in data set [7] it was 25%. Further, the exposure AUC(0-t) at 8 h in data set [6] turned out to be 65 µM·h.

Broadly, the IC50 is the point on the concentration scale where inhibition reaches its midpoint. What is called AUC(0-t) is exposure summed from dosing to a finite time, without extrapolation to infinity. The term Cmax denotes the highest concentration seen after dosing. As usually defined, the half-life is the time in which the quantity being followed falls by half.
